Experimental data taken from ChEMBL document CHEMBL1122190, “Mammary tumor inhibiting effect of 3,3'-diacetoxy-alpha, beta-dialkylstilbenes and of related stilbene oxides” (1982).
Each block holds one molecule with its values, some of them ahead of it.

Legend:
Mus musculus [1] = experiment: Effect on estrogen and progesterone receptors positive hormone-dependent postmenopausal human mammary carcinoma tumor growth in nude mice at 2.6 mg/kg/day; assay type: functional
In short: (§1)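 Nude mice carried serially transplanted hormone-dependent human mammary carcinoma. Compounds in olive oil were given sc 6 times a week for 4-5 weeks. Two tumor diameters were measured weekly, and size at treatment start was set as 1. Tumor size was averaged after 5 weeks of therapy.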

[2] = system: Estrogen receptor (Bos taurus); experiment: In vitro relative binding affinity for Estrogen receptor compared to [3H]estradiol
[3] = biological target: T1, Estrogen receptor (Mus musculus) (UniProt O08537+P19785); experiment: Uterotrophic activity in mice at 500 ug dose; assay type: functional, tissue-based; details: Uterus
In short: (§2)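 Dorfman uterine weight test in immature female NMRI mice (20 days old at start, 10-12 g; ten per group). Compound given sc daily in olive oil for 3 days. Animals killed 24 h after last injection; uteri removed, dried at 100 °C for 24 h and weighed.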

[4] = biological target: T1, Estrogen receptor (Mus musculus); experiment: Uterotrophic activity in mice at 1 ug dose; assay type: functional, tissue-based; details: Uterus
In short: (§3)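 Dorfman uterine weight test in immature female NMRI mice, ten per group, 20 days old and 10-12 g at start. Compounds were given in olive oil sc once daily for 3 days. Mice were killed 24 h after the last injection, and uteri were removed, dried at 100 °C for 24 h and weighed.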

[5] = biological target: T1, Estrogen receptor (Mus musculus); experiment: Uterotrophic activity in mice at 50 ug dose; assay type: functional, tissue-based; details: Uterus; in short: as §2
[6] = biological target: T1, Estrogen receptor (Mus musculus); experiment: Uterotrophic activity in mice at 10 ug dose; assay type: functional, tissue-based; details: Uterus; in short: as §3
[7] = biological target: T1, Estrogen receptor (Mus musculus); experiment: Uterotrophic activity in mice at 100 ug dose; assay type: functional, tissue-based; details: Uterus; in short: as §3
Mus musculus [8] = experiment: Effect on estrogen and progesterone receptors positive hormone-dependent postmenopausal human mammary carcinoma tumor growth in nude mice at 3.0 mg/kg/day; assay type: functional; in short: as §1
[9] = biological target: T1, Estrogen receptor (Mus musculus); experiment: Percent inhibition of estrone-stimulated uterine growth in immature mouse at 5 ug dose; assay type: functional; in short: as §3
[10] = biological target: T1, Estrogen receptor (Mus musculus); experiment: Percent inhibition of estrone-stimulated uterine growth in immature mouse at 100 ug dose; assay type: functional; in short: as §3
[11] = biological target: T1, Estrogen receptor (Mus musculus); experiment: Percent inhibition of estrone-stimulated uterine growth in immature mouse at 50 ug dose; assay type: functional; in short: as §3
[12] = biological target: T1, Estrogen receptor (Mus musculus); experiment: Antiuterotrophic activity in mice at 5 ug dose; assay type: functional; in short: as §3
[13] = biological target: T1, Estrogen receptor (Mus musculus); experiment: Uterotrophic activity in mice at 1000 ug dose; assay type: functional, tissue-based; details: Uterus; in short: as §2
[14] = biological target: T1, Estrogen receptor (Mus musculus); experiment: Antiuterotrophic activity in mice at 100 ug dose; assay type: functional; in short: as §3
[15] = biological target: T1, Estrogen receptor (Mus musculus); experiment: Antiuterotrophic activity in mice at 50 ug dose; assay type: functional; in short: as §3
Rattus norvegicus [16] = experiment: Percent unchanged DMBA-induced hormone-dependent mammary carcinoma in rats at 1.0 mg/kg/day; assay type: functional
In short: (§4)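 Female Sprague-Dawley rats received a single 20 mg DMBA dose by gastric intubation at 50 days of age. About 4 weeks later, rats bearing at least one tumor >140 mm² were grouped in tens. Compounds in olive oil were given sc 6 times a week for 28 days. Tumor area (length × width) was measured twice weekly.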

Rattus norvegicus [17] = experiment: Percent partial remission of DMBA-induced hormone-dependent mammary carcinoma in rats at 1.0 mg/kg/day; assay type: functional; in short: as §4
Mus musculus [18] = experiment: Effect on estrogen and progesterone receptors positive hormone-dependent postmenopausal human mammary carcinoma tumor growth in nude mice at 2.0 mg/kg/day; assay type: functional; in short: as §1
Rattus norvegicus [19] = experiment: Percent remission of DMBA-induced hormone-dependent mammary carcinoma in rats at 1.0 mg/kg/day; assay type: functional; in short: as §4
Rattus norvegicus [20] = experiment: Percent progression of DMBA-induced hormone-dependent mammary carcinoma in rats at 2.0 mg/kg/day; assay type: functional; in short: as §4
Rattus norvegicus [21] = experiment: Effect on DMBA-induced hormone-dependent mammary carcinoma tumor number in rats at 1.0 mg/kg/day; assay type: functional; in short: as §4
Rattus norvegicus [22] = experiment: Percent progression of DMBA-induced hormone-dependent mammary carcinoma in rats at 1.0 mg/kg/day; assay type: functional; in short: as §4
Rattus norvegicus [23] = experiment: Effect on DMBA-induced hormone-dependent mammary carcinoma tumor growth in rats at 4.0 mg/kg/day (initial tumor number); assay type: functional; in short: as §4
[24] = biological target: T1, Estrogen receptor (Mus musculus); experiment: Antiuterotrophic activity in mice at 25 ug dose; assay type: functional; in short: as §3
Rattus norvegicus [25] = experiment: Percent remission of DMBA-induced hormone-dependent mammary carcinoma in rats at 4.0 mg/kg/day; assay type: functional; in short: as §4
Rattus norvegicus [26] = experiment: Effect on DMBA-induced hormone-dependent mammary carcinoma tumor growth in rats at 2.0 mg/kg/day (number of tumors at test beginning)
Rattus norvegicus [27] = experiment: Percent partial remission of DMBA-induced hormone-dependent mammary carcinoma in rats at 2.0 mg/kg/day; assay type: functional; in short: as §4
[28] = biological target: T1, Estrogen receptor (Mus musculus); experiment: Percent inhibition of estrone-stimulated uterine growth in immature mouse at 2.5 ug dose; assay type: functional; in short: as §3
[29] = biological target: T1, Estrogen receptor (Mus musculus); experiment: Antiuterotrophic activity in mice at 2.5 ug dose; assay type: functional; in short: as §3
Rattus norvegicus [30] = experiment: Percent unchanged DMBA-induced hormone-dependent mammary carcinoma in rats at 2.0 mg/kg/day; assay type: functional; in short: as §4
Rattus norvegicus [31] = experiment: Effect on DMBA-induced hormone-dependent mammary carcinoma tumor growth in rats at 4.0 mg/kg/day; assay type: functional; in short: as §4
Rattus norvegicus [32] = experiment: Effect on DMBA-induced hormone-dependent mammary carcinoma tumor growth in rats at 1.0 mg/kg/day (initial tumor number); assay type: functional; in short: as §4
Rattus norvegicus [33] = experiment: Effect on DMBA-induced hormone-dependent mammary carcinoma tumor growth in rats at 2.0 mg/kg/day; assay type: functional; in short: as §4
Rattus norvegicus [34] = experiment: Effect on DMBA-induced hormone-dependent mammary carcinoma tumor growth in rats at 1.0 mg/kg/day; assay type: functional; in short: as §4
Rattus norvegicus [35] = experiment: Percent partial remission of DMBA-induced hormone-dependent mammary carcinoma in rats at 4.0 mg/kg/day; assay type: functional; in short: as §4
Rattus norvegicus [36] = experiment: Percent unchanged DMBA-induced hormone-dependent mammary carcinoma in rats at 4.0 mg/kg/day; assay type: functional; in short: as §4
Rattus norvegicus [37] = experiment: Effect on DMBA-induced hormone-dependent mammary carcinoma tumor number in rats at 2.0 mg/kg/day; assay type: functional; in short: as §4
[38] = biological target: T1, Estrogen receptor (Mus musculus); experiment: Percent inhibition of estrone-stimulated uterine growth in immature mouse at 25 ug dose; assay type: functional; in short: as §3
Rattus norvegicus [39] = experiment: Percent remission of DMBA-induced hormone-dependent mammary carcinoma in rats at 2.0 mg/kg/day; assay type: functional; in short: as §4
Mus musculus [40] = experiment: Effect on estrogen and progesterone receptors positive hormone-dependent postmenopausal human mammary carcinoma tumor growth in nude mice at 1.0 mg/kg/day dose; assay type: functional; in short: as §1
Rattus norvegicus [41] = experiment: Percent progression of DMBA-induced hormone-dependent mammary carcinoma in rats at 4.0 mg/kg/day; assay type: functional; in short: as §4
Rattus norvegicus [42] = experiment: Effect on DMBA-induced hormone-dependent mammary carcinoma tumor number in rats at 4.0 mg/kg/day; assay type: functional; in short: as §4
Mus musculus [43] = experiment: Effect on estrogen and progesterone receptors positive hormone-dependent postmenopausal human mammary carcinoma tumor growth in nude mice at 2.8 mg/kg/day; assay type: functional; in short: as §1
[44] = biological target: T1, Estrogen receptor (Mus musculus); experiment: Uterotrophic activity in mice at 5 ug dose; assay type: functional, tissue-based; details: Uterus; in short: as §2

T1 sequence (O08537 whole entry, looked up): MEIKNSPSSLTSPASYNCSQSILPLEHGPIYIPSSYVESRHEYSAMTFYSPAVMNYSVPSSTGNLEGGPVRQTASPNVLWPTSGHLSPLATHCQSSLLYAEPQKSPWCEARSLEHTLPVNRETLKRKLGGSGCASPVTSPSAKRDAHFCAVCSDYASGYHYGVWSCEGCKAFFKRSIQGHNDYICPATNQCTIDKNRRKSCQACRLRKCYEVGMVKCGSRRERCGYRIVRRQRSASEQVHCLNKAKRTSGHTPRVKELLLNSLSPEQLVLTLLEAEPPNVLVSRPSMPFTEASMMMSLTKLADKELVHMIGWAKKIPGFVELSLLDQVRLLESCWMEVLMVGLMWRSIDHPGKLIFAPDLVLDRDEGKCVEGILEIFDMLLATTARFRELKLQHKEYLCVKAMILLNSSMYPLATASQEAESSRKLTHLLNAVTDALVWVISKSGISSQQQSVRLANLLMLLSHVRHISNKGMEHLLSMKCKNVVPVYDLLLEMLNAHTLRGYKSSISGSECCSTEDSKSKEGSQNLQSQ
T1 sequence (P19785 whole entry, looked up): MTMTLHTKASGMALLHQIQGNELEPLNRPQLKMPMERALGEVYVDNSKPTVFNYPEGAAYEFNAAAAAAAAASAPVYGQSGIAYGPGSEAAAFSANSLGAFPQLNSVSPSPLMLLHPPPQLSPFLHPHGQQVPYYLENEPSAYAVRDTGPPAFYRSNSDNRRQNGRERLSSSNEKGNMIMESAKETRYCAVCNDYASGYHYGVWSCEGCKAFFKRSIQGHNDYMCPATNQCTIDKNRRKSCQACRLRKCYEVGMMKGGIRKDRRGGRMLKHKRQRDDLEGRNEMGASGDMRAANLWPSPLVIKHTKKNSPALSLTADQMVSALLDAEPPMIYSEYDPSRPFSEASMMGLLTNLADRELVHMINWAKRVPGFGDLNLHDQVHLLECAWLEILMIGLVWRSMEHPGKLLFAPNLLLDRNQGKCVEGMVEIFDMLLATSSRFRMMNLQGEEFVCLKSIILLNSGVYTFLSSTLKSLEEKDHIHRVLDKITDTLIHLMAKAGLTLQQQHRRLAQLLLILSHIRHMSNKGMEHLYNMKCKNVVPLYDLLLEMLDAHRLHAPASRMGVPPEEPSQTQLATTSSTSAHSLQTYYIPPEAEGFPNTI

RBA [2]: 2.2% | Effect [3]: 42 | Effect [4]: 15.9 | Effect [5]: 27.4 | Effect [6]: 24.3 | Effect [7]: 32.7
SMILES: CC/C(=C(/CC)c1cccc(OC(C)=O)c1)c1cccc(OC(C)=O)c1
Tumor size (Mus musculus [1]): 2.3

RBA [2]: 0.8% | inhibition [9]: 38.8% | inhibition [10]: 0.4% | inhibition [11]: 2.2% | Effect [12]: 32.4 | Effect [13]: 35.5 | Effect [6]: 19.8 | Effect [7]: 34.3 | Effect [14]: 42.4 | Effect [15]: 42
SMILES: CCCCC1(c2cccc(OC(C)=O)c2)OC1(CCCC)c1cccc(OC(C)=O)c1 (stereo unspecified)
Tumor size (Mus musculus [8]): 3.37

RBA [2]: 3.2% | Effect [24]: 29.9 | inhibition [28]: 18.7% | Effect [29]: 38.3 | inhibition [9]: 48% | inhibition [38]: 42.8% | inhibition [11]: 45.1% | Effect [12]: 28.1 | Effect [15]: 29.1
SMILES: CC/C(=C(/CC)c1cccc(O)c1)c1cccc(O)c1
Tumors (Rattus norvegicus [16]): 38% | Tumors (Rattus norvegicus [17]): 23% | Tumor size (Mus musculus [18]): 1.76 | Tumors (Rattus norvegicus [19]): 15% | Tumors (Rattus norvegicus [20]): 17% | No. of tumors (Rattus norvegicus [21]): 34 | Tumors (Rattus norvegicus [22]): 24% | No. of tumors (Rattus norvegicus [23]): 37 | Tumors (Rattus norvegicus [25]): 27% | Number of tumors at test beginning (Rattus norvegicus [26]): 32 | Tumors (Rattus norvegicus [27]): 26% | Tumors (Rattus norvegicus [30]): 32% | Change (Rattus norvegicus [31]): -26% | No. of tumors (Rattus norvegicus [32]): 32 | Change (Rattus norvegicus [33]): 2% | Tumors (Rattus norvegicus [34]): 40% | Tumors (Rattus norvegicus [35]): 22% | Tumors (Rattus norvegicus [36]): 32% | No. of tumors (Rattus norvegicus [37]): 21 | Tumors (Rattus norvegicus [39]): 25% | Tumor size (Mus musculus [40]): 2.78 | Tumors (Rattus norvegicus [41]): 19% | No. of tumors (Rattus norvegicus [42]): 17

RBA [2]: 0.6%
SMILES: CCCC/C(=C(/CCCC)c1cccc(OC(C)=O)c1)c1cccc(OC(C)=O)c1
Tumor size (Mus musculus [8]): 4.1

RBA [2]: 1.3%
SMILES: CCC/C(=C(/CCC)c1cccc(OC(C)=O)c1)c1cccc(OC(C)=O)c1
Tumor size (Mus musculus [43]): 2.32

Effect [44]: 21.8 | RBA [2]: 1.7% | Effect [24]: 36.3 | inhibition [9]: 15.6% | Effect [3]: 33.3 | inhibition [10]: 0% | Effect [5]: 22.1 | inhibition [38]: 7.8% | Effect [12]: 34.1 | Effect [7]: 31.1 | Effect [14]: 39.4
SMILES: CCCC1(c2cccc(OC(C)=O)c2)OC1(CCC)c1cccc(OC(C)=O)c1 (stereo unspecified)
Tumor size (Mus musculus [43]): 1.85
